Compounds with a hit are over-represented: about 1.8% of the library has one in this group of screens.
M4 ag: agonists of human muscarinic M4 receptor (CHRM4); activation, % at 3 µM; AID 624127; CHO-K1 hM4/Gqi5, Fluo-8 calcium fluorescence; vehicle 0%, full acetylcholine response 100%; P08173; 360,000 tested, 0.14% active;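 active = activation above the run mean over all test wells plus 3 SD, cut at about 32% in these data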;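 also: peak over basal fluorescence ratio per well then scaled between controls; 0% = DMSO wells and 100% = acetylcholine at EC100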
M5 ag: CHRM5 agonism in calcium assay. CHO-K1 hM5 cells, Fluo-8 calcium fluorescence; 0% DMSO wells, 100% maximal acetylcholine response. activation, % at 3 µM. P08912. 360,000 tested, 0.19% active. AID 624037;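 active = activation above the run's mean over test compounds plus 3 SD, cut at about 23% in these data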;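 also: signal is peak over basal fluorescence ratio across the kinetic read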
Target sequence (P08912 whole entry, looked up): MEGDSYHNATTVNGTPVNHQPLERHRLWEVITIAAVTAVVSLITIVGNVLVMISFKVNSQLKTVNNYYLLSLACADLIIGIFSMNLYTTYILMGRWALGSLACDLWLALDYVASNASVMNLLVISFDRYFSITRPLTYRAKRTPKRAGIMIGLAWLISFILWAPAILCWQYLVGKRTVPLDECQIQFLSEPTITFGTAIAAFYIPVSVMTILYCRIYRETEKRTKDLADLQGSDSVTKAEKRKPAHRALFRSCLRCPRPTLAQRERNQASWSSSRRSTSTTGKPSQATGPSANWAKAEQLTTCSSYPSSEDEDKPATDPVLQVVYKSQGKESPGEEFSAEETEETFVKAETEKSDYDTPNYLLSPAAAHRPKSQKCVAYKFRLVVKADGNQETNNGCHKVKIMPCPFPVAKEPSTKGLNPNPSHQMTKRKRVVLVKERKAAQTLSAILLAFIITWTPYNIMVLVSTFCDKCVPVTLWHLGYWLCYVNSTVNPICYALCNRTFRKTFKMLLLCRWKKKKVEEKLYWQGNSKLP
M4 antag: CHRM4 antagonism in calcium assay; P08173; CHO-hM4 cells, ACh EC80, Fluo-8 calcium fluorescence; inhibition, % at 3 µM; 360,000 tested, 0.73% active;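 active = inhibition above its plate's cutoff, the mean inhibition of sample wells plus 3 SD, cut at about 27% in these data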;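 also: 0% = acetylcholine EC80 with DMSO and 100% = DMSO without agonist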
CHRM4 PAM: CHRM4 positive allosteric modulation; 360,000 tested, 0.4% active; AID 624126; CHO-K1 hM4/Gqi5, Fluo-8 calcium fluorescence, ACh EC20; 0% = ACh EC20, 100% = maximal ACh; activation, % at 3 µM;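 active = activation above its plate's cutoff, the mean activation of sample wells plus 3 SD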
M5 PAM: positive allosteric modulators of human muscarinic M5 receptor | CHO-K1 hM5, Fluo-8 calcium, ACh EC20 PAM; 0% = ACh EC20, 100% = ACh EC100 | activation, % at 3 µM | 360,000 tested, 0.3% active;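 active = activation above the run cutoff, the mean activation of all test compounds plus 3 SD, cut at about 18% in these data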
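Assay system: CHO-K1 hM5 cells. Also added: acetylcholine at EC20 concentration, added after compound. Dosing: 3 µM, single dose. Times: compound preincubation 140 s before EC20 acetylcholine addition. Signal: Fluo-8 calcium fluorescence. Measure: % activation relative to EC20 and EC100 ACh responses. Repeats: singlicate, one well per test compound.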
CHRM5 antagonist: CHRM5 antagonism in calcium assay | P08912 | CHO-hM5 cells, Fluo-8 calcium fluorescence, ACh EC80 | 360,000 tested, 0.59% active | inhibition, % at 3 µM | AID 624040;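 active = inhibition above a per-plate cutoff, the mean of that plate's test compounds plus 3 SD, cut at about 27% in these data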;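 also: 0% = acetylcholine EC80 with DMSO and 100% = DMSO without agonist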
Active calls of the source: *.

SMILES	M4 ag	M5 ag	M4 antag	CHRM4 PAM	M5 PAM	CHRM5 antagonist
CCN(CC)CCNC(=O)c1ccc(NC(=O)c2cccc(S(=O)(=O)N(C)C3CCCCC3)c2)cc1	0.6	-9.8	98.2*	-15.6	-40.3	97.9*
CCc1ccccc1N1CC(C(=O)Nc2cc(S(=O)(=O)N3CCCC3)ccc2Cl)CC1=O (stereo not given)	8.8	3.6	2.4	-8.8	-5.5	3.6
Cc1cc(OCCN2CCN(S(=O)(=O)c3ccccc3F)CC2)ccc1C(C)C	2.7	-0.2	-27.9	9.1	4.4	-11.8
Cc1ccccc1S(=O)(=O)N1C(c2ccc(Cl)c(Cl)c2)CC=C(C(=O)O)C1c1cccc(Br)c1 (stereo not given)	0.6	-4.4	2.1	8.5	-7.3	8.2
Cc1ccccc1C(=O)N1CCC(C(=O)OCC(=O)Nc2cccc([N+](=O)[O-])c2C)CC1	7.2	3.5	-16.3	8.8	-3.6	3.5
Cc1cccc(N2CCN(C(=O)CCC(=O)N3CC(C)Oc4ccc(C)cc43)CC2C)c1 (stereo not given)	11.9	1.5	100.5*	-18.7	-7.8	2.8
COc1ccc(-n2nc(C(=O)NCC(=O)N3CCN(Cc4ccccc4)CC3)c3ccccc3c2=O)cc1OC	17.6	-1.2	16.8	-13.8	-11.8	29.3*
C=CCN1CC(=O)N2C(c3ccccc3)c3[nH]c4ccccc4c3C[C@H]2C1=O (stereo not given in full)	14.9	6.2	-7.6	-3.4	-5.0	1.4
O=c1c2ccccc2n2c(-c3cccc(F)c3)nnc2n1Cc1ccccc1	1.4	-0.8	1.0	21.2*	-3.1	9.0
O=C(c1ccc(Cn2c(=S)[nH]c3ccc(Br)cc3c2=O)cc1)N1CCN(C2CCCCC2)CC1	3.4	-6.5	9.9	-18.4	-5.7	9.4
O=C(CCN1CCN(Cc2ccccc2)CC1)NNC(=O)c1ccc(Cl)c(Cl)c1	1.2	-0.9	14.8	-2.1	1.6	-0.6
CCC(C(=O)NC1CCCCCC1)c1ccccc1 (stereo not given)	-0.1	-8.6	-0.5	-21.6	10.8	-10.9
CCCCn1nnnc1C(c1ccccc1)N1CCN(C(=O)c2ccco2)CC1 (stereo not given)	2.4	0.2	2.7	9.1	-1.5	4.1
CNc1sc(C(=O)c2cccs2)c(N)c1-c1nc2ccccc2s1	2.2	2.0	34.0*	1.2	6.0	19.9
CN1CCC(=NNC(=O)CN(c2ccccc2)S(=O)(=O)c2ccccc2)CC1	13.9	-3.9	-7.0	-1.3	-0.9	18.3
Cc1ccc(S(=O)(=O)C=CS(=O)(=O)c2ccc(C)cc2)cc1	7.0	1.2	31.7*	-5.1	-0.5	6.5
CC(=O)c1cc2c(cc1NC(=O)C1CCC1)OCO2	2.4	-3.6	-0.8	23.6*	14.3	-9.6
CCN(CC(=O)NCc1cccs1)C(=O)c1cccc(S(=O)(=O)N(C)C)c1	0.2	-0.7	3.8	0.7	-4.2	12.3
CC(=O)N1CCCc2cc(S(=O)(=O)N3CCCC(C(=O)N4CCN(c5cc(C)ccc5C)CC4)C3)ccc21 (stereo not given)	36.6*	1.8	-13.8	-26.6	-18.3	20.5
CCc1cccc(CC)c1N1C(=O)C2=C(SCCCS2)C1=O	33.8*	11.4	6.5	-12.6	-9.2	12.4
O=[N+]([O-])c1ccccc1C=NNc1ccccc1	-1.1	-4.1	5.8	-1.5	0.6	14.0
COCCCn1c(SC(C)C(=O)NC2CC2)nc2ccccc2c1=O (stereo not given)	1.0	-1.5	-11.1	0.7	0.3	-5.8
COc1cc(OC)cc(C(=O)Nc2ccc3c(c2)n(C)c(=O)n3C)c1	2.1	2.0	-5.2	3.3	0.1	-8.0
Cc1c(CN(C)C(=O)C2CCC(=O)N(Cc3ccccc3F)C2)[nH]c2ccccc12 (stereo not given)	6.2	2.0	-11.8	2.2	4.0	-7.8
Cc1ccc2oc(C(=O)NCc3ccccc3)cc(=O)c2c1	6.0	2.4	-20.4	-1.0	-4.3	8.8
SMILES	M4 ag	M5 ag	M4 antag	CHRM4 PAM	M5 PAM	CHRM5 antagonist
CC(C)CN(C(=O)CCNC(=O)c1ccc(Cl)cc1)C1CCS(=O)(=O)C1 (stereo not given)	1.3	1.0	0.5	2.9	18.3*	-8.0
CC(C)(C)c1ccc(C(O)CCCN2CCC(C(O)(c3ccccc3)c3ccccc3)CC2)cc1 (stereo not given)	19.9	5.0	13.6	-11.5	-6.7	10.4
Cc1c(CCOC(=O)c2ccccc2)sc[n+]1Cc1ccccc1	-0.7	-7.6	63.8*	-41.4	-22.1	95.2*
CCOC(=O)C1CCN(S(=O)(=O)c2cn(C)c(=O)n(C)c2=O)CC1	0.6	-1.1	32.0*	-12.6	-10.9	10.3
C1CN(CC2COC(CN3CCOCC3)CO2)CCO1 (stereo not given)	1.0	3.5	1.8	0.1	-1.0	16.8
O=C(CN1CCCCC1)Nc1ccccc1-c1ccccc1	-1.1	-7.9	68.2*	-16.0	-25.0	45.4*
CC(/C=N/NC(=O)Cn1nccc1C)=C\c1ccc(C(C)C)cc1	-0.8	-3.0	29.7*	-6.3	1.1	-2.5
O=C(c1cc(Cl)cc(Cl)c1)N1CCC2CC1c1cc(N3CCCCC3)ccc12 (stereo not given)	-1.6	-3.2	26.9*	-12.5	-18.3	13.3
CCCn1ncc2c(Nc3ccc(C)c(C)c3)ncnc21	1.6	-2.6	-4.3	6.3	1.9	1.0
CCOc1ccccc1NC(=O)c1cc(-c2ccccn2)nc2ccccc12	10.9	5.2	-2.6	-1.8	-6.5	1.1
CCOC(=O)C1=C(C)OC(N)=C(C#N)C1c1cc(F)ccc1F (stereo not given)	0.6	-3.0	30.3*	-1.9	-7.3	8.5
CN1CCN(C2=Nc3ccccc3Oc3ccc(Cl)cc32)CC1	1.5	-1.2	37.4*	-16.5	-19.2	71.8*
Cc1ccc(C)c(-c2nnc(OCC(=O)Nc3cc(C)on3)c3ccccc23)c1	0.0	2.4	-1.0	16.2*	8.3	-4.6
CNC(=O)c1ccc(NC(=O)CC2SC(N3CCCC3)=NC2=O)cc1 (stereo not given)	2.3	3.6	-2.2	22.1*	1.6	-3.6
CC(C)N(C(=O)COC(=O)c1cc(Cl)cc(Cl)c1N)C(C)C	-2.6	-6.5	11.3	-10.6	-15.0	27.2*
COc1cccc(CNC(=S)Nc2ccc3c(c2)c(=O)n(C)n3C)c1	1.1	0.2	-0.4	2.8	-0.3	-2.4
CC(C)[C@H](NC(=O)OCc1ccccc1)C(=O)OCC(=O)NC1CCCCC1	0.5	-4.2	-0.2	0.7	-2.8	-0.3

High-throughput results (PubChem BioAssay)
